CHRM1 agonist – agonists of human M1 muscarinic receptor; P11229; CHO-K1 hM1, Fluo-8 calcium fluorescence, agonist mode; 0% DMSO, 100% acetylcholine EC100; activation, % at 3 µM; 360,000 tested, 0.33% active;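 active = activation above the run's mean compound activation plus 3 SD, cut at about 16% in these data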;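 also: peak over basal fluorescence ratio within a 140 s kinetic read after compound addition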
CHRM1 antagonist – human CHRM1 antagonism; P11229; CHO-K1 hM1, Fluo-8 calcium fluorescence, ACh EC80 antagonist; inhibition, % at 3 µM; 360,000 tested, 1.3% active;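 active = percent inhibition above its own plate's cutoff, namely the mean of that plate's compound wells plus 3 SD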;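 also: peak over basal fluorescence ratio during 140 s after agonist addition; 0% = ACh EC80 plus DMSO and 100% = DMSO alone without agonist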
CHRM5 agonist – CHRM5 agonism in calcium assay. activation, % at 3 µM. CHO-K1 hM5 cells, Fluo-8 calcium fluorescence; 0% DMSO wells, 100% maximal acetylcholine response. 360,000 tested, 0.19% active;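 active = activation above the run's mean over test compounds plus 3 SD, cut at about 23% in these data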;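 also: signal is peak over basal fluorescence ratio across the kinetic read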
Target sequence (P08912 whole entry, looked up): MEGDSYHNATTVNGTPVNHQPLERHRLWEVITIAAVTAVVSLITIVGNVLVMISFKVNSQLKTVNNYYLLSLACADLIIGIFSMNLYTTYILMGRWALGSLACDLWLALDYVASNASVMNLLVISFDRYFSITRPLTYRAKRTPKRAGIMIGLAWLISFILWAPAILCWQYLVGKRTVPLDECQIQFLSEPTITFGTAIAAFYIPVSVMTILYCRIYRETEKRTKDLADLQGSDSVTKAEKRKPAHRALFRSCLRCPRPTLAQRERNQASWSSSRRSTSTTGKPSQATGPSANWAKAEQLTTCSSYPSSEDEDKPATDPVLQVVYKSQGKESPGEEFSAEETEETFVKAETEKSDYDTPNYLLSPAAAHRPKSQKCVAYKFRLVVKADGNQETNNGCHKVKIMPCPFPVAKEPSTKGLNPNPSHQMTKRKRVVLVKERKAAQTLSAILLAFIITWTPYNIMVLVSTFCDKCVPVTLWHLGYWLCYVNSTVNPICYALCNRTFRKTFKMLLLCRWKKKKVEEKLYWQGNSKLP
M5 PAM – potentiates acetylcholine response at human M5 receptor; 360,000 tested, 0.3% active; activation, % at 3 µM; AID 624038; CHO-K1 hM5, Fluo-8 calcium, ACh EC20 PAM; 0% = ACh EC20, 100% = ACh EC100;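 active = activation above the run cutoff, the mean activation of all test compounds plus 3 SD, cut at about 18% in these data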
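System – CHO-K1 hM5 cells · Compound – 3 µM, single dose · Incubation – compound preincubation 140 s before EC20 acetylcholine addition · Technique – Fluo-8 calcium fluorescence · Measure – Max/basal fluorescence ratio as % of EC20–EC100 ACh window · Benchmarks – low control EC20 acetylcholine (0%), high control EC100 acetylcholine (100%) · Replication – singlicate, one well per test compound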
CHRM1 PAM – human CHRM1 positive allosteric modulation; P11229; CHO-K1 hM1, Fluo-8 calcium fluorescence, ACh EC20; 0% = ACh EC20, 100% = maximal ACh; activation, % at 3 µM; 360,000 tested, 0.088% active; in the data active = activation above about 19%, passing the limit was not always enough
CHRM5 antagonist – CHRM5 antagonism in calcium assay; P08912; CHO-hM5 cells, Fluo-8 calcium fluorescence, ACh EC80; inhibition, % at 3 µM; 360,000 tested, 0.59% active; AID 624040;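 active = inhibition above a per-plate cutoff, the mean of that plate's test compounds plus 3 SD, cut at about 27% in these data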;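 also: 0% = acetylcholine EC80 with DMSO and 100% = DMSO without agonist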
Starred values were filed as active, the others as inactive. Only some compounds are listed: those with a hit (about 2% of all), similar ones and a draw of the others.

How did COCC1CCCCN1C(=O)c1cc(COc2ccc3ncccc3c2)on1 (stereo not given) do in these assays?
CHRM1 agonist: 6; CHRM1 antagonist: 55*; CHRM5 agonist: 7; M5 PAM: -14; CHRM1 PAM: -16; CHRM5 antagonist: 39*

How did CN(CC(=O)Nc1ccc(F)cc1)C(=O)COc1ncnc2ccccc12 do in these assays?
CHRM1 agonist: 0; CHRM1 antagonist: 101*; CHRM5 agonist: 0; M5 PAM: 0; CHRM1 PAM: -26; CHRM5 antagonist: 6

How did CN(C(=O)COC(=O)c1nc(-c2ccccc2)n(-c2ccccc2)n1)C1CCS(=O)(=O)C1 (stereo not given) do in these assays?
CHRM1 agonist: -4; CHRM1 antagonist: 64*; CHRM5 agonist: -11; M5 PAM: 6; CHRM1 PAM: -21; CHRM5 antagonist: -1

How did CCCCCC(=O)NC(=S)Nc1ccc2oc(=O)ccc2c1 do in these assays?
CHRM1 agonist: -15; CHRM1 antagonist: -1; CHRM5 agonist: -8; M5 PAM: 2; CHRM1 PAM: 0; CHRM5 antagonist: -2

Results for Cc1c(C(=O)OCC(=O)N2C(C)CCCC2C)oc2ccccc12 (stereo not given) ?
CHRM1 agonist: -6; CHRM1 antagonist: -12; CHRM5 agonist: -2; M5 PAM: -1; CHRM1 PAM: 4; CHRM5 antagonist: -9

How did O=C(CCCC1=NS(=O)(=O)c2ccccc2N1)N1CCN(c2ccccc2)CC1 do in these assays?
CHRM1 agonist: -1; CHRM1 antagonist: 0; CHRM5 agonist: -4; M5 PAM: -7; CHRM1 PAM: 0; CHRM5 antagonist: 0

Results for Cc1c(C(=O)OCC(=O)N(C)Cc2ccccc2)oc2ccccc12 ?
CHRM1 agonist: -8; CHRM1 antagonist: -1; CHRM5 agonist: -4; M5 PAM: -4; CHRM1 PAM: 0; CHRM5 antagonist: 11

How did COC(=O)c1sccc1S(=O)(=O)Nc1ccc(C(O)(C(F)(F)F)C(F)(F)F)cc1 do in these assays?
CHRM1 agonist: 66*; CHRM1 antagonist: 39*; CHRM5 agonist: 69*; M5 PAM: -20; CHRM1 PAM: -33; CHRM5 antagonist: 27

How did Cc1cc(NCc2ccccc2)n2ncc(-c3ccccc3)c2n1 do in these assays?
CHRM1 agonist: -8; CHRM1 antagonist: 39*; CHRM5 agonist: -5; M5 PAM: -13; CHRM1 PAM: -22; CHRM5 antagonist: 4

What do the screens show for `O=C(O)CCn1ccc2cc(S(=O)(=O)N3CCCCCC3)ccc21`?
CHRM1 agonist: 1; CHRM1 antagonist: -8; CHRM5 agonist: -1; M5 PAM: 19*; CHRM1 PAM: 9; CHRM5 antagonist: -10

What do the screens show for `COCCN(C(=O)CCC(=O)Nc1cc(C)on1)C(C(=O)NC(C)(C)C)c1cccc(OC)c1OC` (stereo not given)?
CHRM1 agonist: -3; CHRM1 antagonist: -6; CHRM5 agonist: -3; M5 PAM: 14; CHRM1 PAM: 4; CHRM5 antagonist: -1

How did Cc1cc(C)cc(C(O)c2ncc(-c3cccc(F)c3)[nH]2)c1 (stereo not given) do in these assays?
CHRM1 agonist: 0; CHRM1 antagonist: 4; CHRM5 agonist: 3; M5 PAM: -5; CHRM1 PAM: -3; CHRM5 antagonist: 0

How did Cc1cc(C(=O)CSc2nnnn2C)c(C)n1-c1ccc2c(c1)OCCO2 do in these assays?
CHRM1 agonist: -2; CHRM1 antagonist: 21; CHRM5 agonist: -15; M5 PAM: 0; CHRM1 PAM: -13; CHRM5 antagonist: -5

What do the screens show for `CCC1Oc2ccc(C)cc2N(CC(=O)N2CCCC2)C1=O` (stereo not given)?
CHRM1 agonist: -1; CHRM1 antagonist: -6; CHRM5 agonist: 3; M5 PAM: 3; CHRM1 PAM: 3; CHRM5 antagonist: 6

How did O=C(C1=NOC2(C1)C(=O)Nc1ccccc12)N1CCCC1 (stereo not given) do in these assays?
CHRM5 agonist: 2; M5 PAM: 2; CHRM5 antagonist: -5

How did O=C(C[n+]1ccccc1)c1ccc(-c2ccccc2)cc1 do in these assays?
CHRM1 agonist: -8; CHRM1 antagonist: 40*; CHRM5 agonist: -7; M5 PAM: -1; CHRM1 PAM: -19; CHRM5 antagonist: 18

How did O=C(O)c1cccc(-n2sc3ccccc3c2=O)c1 do in these assays?
CHRM1 agonist: -3; CHRM1 antagonist: -2; CHRM5 agonist: 7; M5 PAM: 3; CHRM1 PAM: 10; CHRM5 antagonist: 8

What do the screens show for `Cc1cccc(C)c1NC(=O)C(c1ccccc1)N1CCN(C)CC1` (stereo not given)?
CHRM5 agonist: -2; M5 PAM: -3; CHRM5 antagonist: 2

What do the screens show for `COc1ccc(C(C[N+](=O)[O-])c2c(C)[nH]c3ccccc23)cc1OC` (stereo not given)?
CHRM1 agonist: -1; CHRM1 antagonist: -4; CHRM5 agonist: -2; M5 PAM: 19*; CHRM1 PAM: 12; CHRM5 antagonist: 0

How did CCn1c(NCc2ccc(N(C)C)cc2)nc2ccccc21 do in these assays?
CHRM1 agonist: -1; CHRM1 antagonist: 10; CHRM5 agonist: -7; M5 PAM: 18*; CHRM1 PAM: -1; CHRM5 antagonist: -3

What do the screens show for `CC1(C(=O)Nc2ccc3c(c2)OCCO3)CCC(=O)N1CCOc1ccccc1` (stereo not given)?
CHRM1 agonist: -5; CHRM1 antagonist: -1; CHRM5 agonist: 4; M5 PAM: 6; CHRM1 PAM: 2; CHRM5 antagonist: -7

Results for CC(C)C(=O)N[C@H]1CCC2C3CC=C4C[C@@H](O)CC[C@]4(C)C3CC[C@@]21C (stereo not given in full) ?
CHRM1 agonist: -7; CHRM1 antagonist: -17; CHRM5 agonist: 4; M5 PAM: 1; CHRM1 PAM: 11; CHRM5 antagonist: 10

What do the screens show for `CCOC(=O)C1CCN(CCC(=O)Nc2cccc(Cl)c2C)CC1`?
CHRM1 agonist: 13; CHRM1 antagonist: -5; CHRM5 agonist: -2; M5 PAM: -1; CHRM1 PAM: -7; CHRM5 antagonist: 0

How did Cc1ccc(F)cc1CNC(=O)c1cc(COc2ccc3ncccc3c2)on1 do in these assays?
CHRM1 agonist: 1; CHRM1 antagonist: 39*; CHRM5 agonist: 6; M5 PAM: -16; CHRM1 PAM: -26; CHRM5 antagonist: 56*

How did COc1cc(CN(CCN(C)C)Cc2ccccc2)ccc1OCc1ccccc1 do in these assays?
CHRM1 agonist: -9; CHRM1 antagonist: 51*; CHRM5 agonist: -16; M5 PAM: -15; CHRM1 PAM: -24; CHRM5 antagonist: 2
